# Measurements published in PubChem BioAssay AID602171 (The Scripps Research Institute Molecular Screening Center, 2012).
# Target: Aryl hydrocarbon receptor (Homo sapiens) (UniProt P35869)
# Experiment: AHR agonists in hepatoma reporter cells, late-stage follow-up, AHR activator project, HG2L7.5c1 HepG2 cells, luminescence (AID 602171)
# Details: HG2L7.5c1 HepG2 DRE-luciferase reporter, 24 h, at 10 µM, stronger effect = higher value
# Outline: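 Assay system: HepG2 (HG2L7.5c1) cells with DRE-driven luciferase reporter / Probe or stimulus: reporter driven by MMTV promoter plus 20 murine CYP1A1 DREs / Compound: one dose, 10 µM nominal / Times: 24 h compound exposure, 37 °C / Detection: luminescence after cell lysis / Measure: % of maximal TCDD activation / Replicates: three wells each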
# Sequence of Aryl hydrocarbon receptor (Homo sapiens) (P35869 whole entry, looked up): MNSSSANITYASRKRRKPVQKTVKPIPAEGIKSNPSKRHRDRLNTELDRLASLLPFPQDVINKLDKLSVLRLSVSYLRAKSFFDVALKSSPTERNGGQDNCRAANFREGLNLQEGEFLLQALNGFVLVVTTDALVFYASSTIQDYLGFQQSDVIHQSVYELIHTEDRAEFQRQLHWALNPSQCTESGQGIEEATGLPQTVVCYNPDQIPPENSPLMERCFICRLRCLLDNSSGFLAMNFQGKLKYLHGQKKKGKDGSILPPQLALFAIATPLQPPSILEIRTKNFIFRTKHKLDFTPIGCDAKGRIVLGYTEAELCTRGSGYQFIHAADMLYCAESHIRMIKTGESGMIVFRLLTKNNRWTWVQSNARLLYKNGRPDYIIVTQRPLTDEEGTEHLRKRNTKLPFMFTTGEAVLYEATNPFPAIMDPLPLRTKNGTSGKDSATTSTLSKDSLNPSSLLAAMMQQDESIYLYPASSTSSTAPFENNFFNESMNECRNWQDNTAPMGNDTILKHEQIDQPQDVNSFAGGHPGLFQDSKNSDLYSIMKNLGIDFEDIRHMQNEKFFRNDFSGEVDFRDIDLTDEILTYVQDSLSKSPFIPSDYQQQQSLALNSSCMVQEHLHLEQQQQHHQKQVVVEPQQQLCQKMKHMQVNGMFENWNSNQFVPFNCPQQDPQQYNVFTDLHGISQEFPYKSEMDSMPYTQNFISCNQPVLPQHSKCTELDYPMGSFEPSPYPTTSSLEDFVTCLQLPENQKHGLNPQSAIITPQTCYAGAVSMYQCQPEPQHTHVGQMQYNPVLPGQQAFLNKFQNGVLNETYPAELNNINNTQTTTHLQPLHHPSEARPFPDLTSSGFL
row,SMILES,activation (% of TCDD max) [%]
1,Cc1c(-c2ccn[nH]2)cc(NC(=O)c2ccc(Cl)cc2)c(=O)n1N,86
2,O=C1c2ccccc2-c2nc3ccccc3nc21,197
3,Cc1cc(Nc2ccc(Br)cc2)n2nc(C)nc2n1,88
4,CCOc1ccc(-c2cc(C)n3nc(C(N)=O)cc3n2)cc1,41
5,CCCC(=O)Nc1nn(C)c2nc3cc(C)ccc3cc12,34
6,COc1ccccc1C(=O)Nc1ccc(N2CCCCC2)cc1,52
7,Cc1ccc(Nc2ncccc2C(N)=O)cc1,166
8,Cc1ccccc1-c1nc(-c2cccnc2)no1,117
9,COc1ccccc1NC(=O)c1ccc2c(c1)nnn2C,36
10,COC(=O)c1ccccc1NC(=O)Cn1ccnc1,71
11,Cc1csc(SCC(=O)Nc2ccc(Cl)cn2)n1,82
12,O=C(CN1CCOCC1)Nc1nc2ccc([N+](=O)[O-])cc2s1,85
13,COc1cc2c(cc1NC(=O)Nc1ccc(C)cc1)oc1ccccc12,146
14,Cc1ccc(-c2cc(-c3cccs3)[nH]n2)c(O)c1,99
15,O=C(Nc1ccon1)c1cnc2sccn2c1=O,75
16,CCOc1ccccc1NC(=O)c1ccc2nccnc2c1,126
17,COc1cc2ccccc2cc1C(=O)Nc1ccc(C)cc1,113

row,SMILES,activation (% of TCDD max) [%]
1,CCC(=O)Nc1cc(OC)c(NC(=O)c2ccccc2)cc1OC,89
2,Cn1c(N)c(C(=O)Nc2ccccc2F)sc1=S,106
3,CCOc1ccc(NC(=O)c2cc3ccccc3cc2OC)cc1,132
4,COc1ccc(NC(=O)c2cccc3c(Br)cccc23)cc1,128
5,Cn1c(C(=O)N2CCC(C(N)=O)CC2)cc2cc(Cl)ccc21,48
6,CN(C)c1nc(N)nc(-c2nc3ccccc3s2)n1,105
7,CC(=O)c1ccc(NC(=O)c2cc(Cl)nc3ccccc23)cc1,104
8,O=C(Nc1cccc(Cl)c1)c1cccnn1,44
9,COc1ccccc1NC(=O)c1ccc(C(=O)Nc2ccccc2OC)nc1,88
10,CCOC(=O)Cc1cc(-c2ccc(O)cc2)nc2ccc3ccccc3c12,109
11,COc1ccc(Cl)cc1C(=O)Nc1ccc(N(C)C(C)=O)cc1,165
12,Cc1nc(N)nc(Nc2ccc(Cl)cc2)c1Br,78
13,COc1ccccc1NC(=O)Nc1cccnc1,55
14,COc1ccc(C(=O)Nc2cc(OC)c(NC(=O)c3ccco3)cc2OC)cc1,125
15,CN1CCN(CCCNC(=O)c2cc3c(-c4ccc(Cl)cc4)nn(C)c3s2)CC1,111
16,Cc1nnc(N2C(=O)c3cccc4c([N+](=O)[O-])ccc(c34)C2=O)s1,98
